Experimental data from ChEMBL document CHEMBL4020790, “Quinazolinone derivatives as inhibitors of homologous recombinase RAD51” (Bioorg Med Chem Lett, 2017).
Active and inactive are the calls of the source. The calls are words filed in the database; no cut-off is given here.

What was measured:
[1] = test system: HCC1937; assay: Cytotoxicity against human HCC1937 cells assessed as decrease in cell viability after 120 hrs by MTS assay; assay type: functional, cell-based; details: HCC1937, 120 h
[2] = test system: MDA-MB-231; assay: Cytotoxicity against human MDA-MB-231 cells assessed as decrease in cell viability after 120 hrs by MTS assay; assay type: functional, cell-based; details: MDA-MB-231, 120 h
[3] = test system: MDA-MB-231; assay: Cytotoxicity against human MDA-MB-231 cells assessed as decrease in cell viability at 10 uM in presence of 6-Gy gamma-irradiation measured up to 120 hrs by CellTiter96 AQueous one solution cell proliferation assay; assay type: functional, cell-based
Procedure, shortened: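 MDA-MB-231 cells given 10 μM compound with or without 6 Gy irradiation; proliferation followed over a 120 h time course and expressed as mean % proliferation from 3 independent experiments; area under the curve calculated from the proliferation data.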

[4] = test system: SUM-159-PT; assay: Cytotoxicity against human SUM159PT cells assessed as decrease in cell viability after 120 hrs by MTS assay; assay type: functional, cell-based
[5] = test system: MDA-MB-436; assay: Cytotoxicity against human MDA-MB-436 cells assessed as decrease in cell viability after 120 hrs by MTS assay; assay type: functional, cell-based; details: MDA-MB-436, 120 h
[6] = test system: Hs-578T; assay: Cytotoxicity against human Hs578T cells assessed as decrease in cell viability after 120 hrs by MTS assay; assay type: functional, cell-based
[7] = test system: BT-549; assay: Cytotoxicity against human BT549 cells assessed as decrease in cell viability after 120 hrs by MTS assay; assay type: functional, cell-based; details: BT-549, 120 h
[8] = test system: MCF-10A; assay: Cytotoxicity against human MCF10A cells assessed as decrease in cell viability after 120 hrs by MTS assay; assay type: cell-based
[9] = test system: MDA-MB-468; assay: Cytotoxicity against human MDA-MB-468 cells assessed as decrease in cell viability after 120 hrs by MTS assay; assay type: functional, cell-based; details: MDA-MB-468, 120 h
[10] = test system: MDA-MB-231; assay: Cytotoxicity against human MDA-MB-231 cells assessed as decrease in cell viability at 10 uM measured up to 120 hrs by CellTiter96 AQueous one solution cell proliferation assay; assay type: functional, cell-based
Procedure, shortened: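 MDA-MB-231 cells exposed to 10 μM compound with or without 6 Gy irradiation; proliferation followed over a 120 h time course and expressed as mean % proliferation from 3 independent experiments; area under the curve derived from the proliferation data.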

[11] = biological target: T1, DNA repair protein RAD51 homolog 1 (Homo sapiens) (UniProt Q06609); assay: Binding affinity to recombinant human RAD51 at 100 uM by SPR method
T1 sequence (whole entry): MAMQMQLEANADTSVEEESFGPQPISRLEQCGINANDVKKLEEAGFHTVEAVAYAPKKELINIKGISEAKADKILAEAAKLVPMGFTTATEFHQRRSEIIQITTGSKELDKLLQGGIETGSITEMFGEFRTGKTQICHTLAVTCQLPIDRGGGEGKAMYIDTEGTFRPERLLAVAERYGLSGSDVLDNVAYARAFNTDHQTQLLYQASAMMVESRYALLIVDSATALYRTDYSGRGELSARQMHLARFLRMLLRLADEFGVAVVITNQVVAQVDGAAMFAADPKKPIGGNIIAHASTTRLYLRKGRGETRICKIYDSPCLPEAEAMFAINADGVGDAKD

[12] = biological target: T1, DNA repair protein RAD51 homolog 1 (Homo sapiens); assay: Inhibition of RAD51 in human MDA-MB-231 cells assessed as reduction in DNA damage-induced RAD51 foci formation at 10 uM incubated for 16 hrs followed by 6-Gy gamma-irradiation measured after 6 hrs by immunofluoresent assay; assay type: cell-based
Procedure, shortened: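 MDA-MB-231 cells given 10 μM compound, then 6 Gy irradiation; RAD51 foci scored by immunofluorescence, with the read-out taken as the ratio of RAD51-positive to γH2AX-positive cells.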

Question: Which IC50 [1] does the source give for `O=c1c2ccccc2nc(/C=C/c2cccnc2)n1Cc1ccccc1` here?
Answer: Its IC50 is 89.1 µM.

Question: What about the IC50 [2] of the same compound?
Answer: Its IC50 is 11.1 µM.

Question: And the Activity [3]?
Answer: Its Activity is “Active”.

Question: What about the IC50 [4] of the same compound?
Answer: Its IC50 is 84.1 µM.

Question: And the IC50 [5]?
Answer: The IC50 was 5.7 µM.

Question: And the IC50 [6]?
Answer: The IC50 was 9.6 µM.

Question: What about the IC50 [7] of the same compound?
Answer: The IC50 was 35.4 µM.

Question: What about the IC50 [8] of the same compound?
Answer: Its IC50 is 47.7 µM.

Question: And the IC50 [9]?
Answer: The IC50 was 10.2 µM.

Question: For `O=c1c2ccccc2nc(/C=C/c2cccnc2)n1Cc1ccc(Cl)cc1`, which IC50 [1] is on record?
Answer: The IC50 was 13.7 µM.

Question: And the IC50 [2]?
Answer: The IC50 was 6.7 µM.

Question: What about the Activity [10] of the same compound?
Answer: The Activity was “inactive”.

Question: And the Activity [3]?
Answer: The Activity was “Active”.

Question: What about the Activity [11] of the same compound?
Answer: The Activity was “Active”.

Question: And the IC50 [4]?
Answer: Its IC50 is 5.5 µM.

Question: What about the IC50 [5] of the same compound?
Answer: The IC50 was 4.1 µM.

Question: What about the IC50 [6] of the same compound?
Answer: Its IC50 is 4.2 µM.

Question: What about the IC50 [7] of the same compound?
Answer: The IC50 was 6.4 µM.

Question: And the IC50 [8]?
Answer: Its IC50 is 48.3 µM.

Question: And the inhibition [12]?
Answer: The inhibition was “Active”.

Question: And the IC50 [9]?
Answer: Its IC50 is 5.7 µM.

Question: `O=c1c2ccccc2nc(/C=C/c2cccnc2)n1CC1CCCCC1` was tested. Which inhibition [12] did it give?
Answer: The inhibition was “Active”.
